Measured values collected from several papers.
Target: Serine/threonine-protein kinase 17B (STK17B, Homo sapiens, UniProt O94768)
Sequence (O94768 1-372, as in one of the studies): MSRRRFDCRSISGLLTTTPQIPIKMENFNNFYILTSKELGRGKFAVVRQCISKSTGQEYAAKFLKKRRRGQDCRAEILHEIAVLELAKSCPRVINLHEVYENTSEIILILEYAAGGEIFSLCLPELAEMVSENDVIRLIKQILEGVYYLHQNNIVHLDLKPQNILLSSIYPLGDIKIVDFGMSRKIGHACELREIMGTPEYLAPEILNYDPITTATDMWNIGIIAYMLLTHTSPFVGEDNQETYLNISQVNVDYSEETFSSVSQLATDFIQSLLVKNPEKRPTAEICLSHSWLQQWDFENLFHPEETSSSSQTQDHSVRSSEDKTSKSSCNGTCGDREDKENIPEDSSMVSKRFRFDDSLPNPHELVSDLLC

| Compound | assay | conditions | remaining binding |
| --- | --- | --- | --- |
| N[C@H]1CCN(c2nccc(-c3cnn4ncccc34)n2)C1 | binding | 1 µM | 100% |
| C[C@@H]1CN(c2cc(-c3nn(C)c4ccc(OC5(C)CC5)cc34)ncn2)C[C@H](C)O1 | cell-free assay, competition with immobilised ligand | 1 µM | 100% |
| c1cncc(-c2cccc(Nc3nccc(NC4CCCCC4)n3)c2)c1 | binding, competition with immobilised ligand | 10 µM | 77% |
| Cc1c(C(=O)O)cc(-c2ccc(C3CCNCC3)cc2)c2ccc(-c3ccc(C(F)(F)F)cc3)cc12 | cell-free assay, competition with immobilised ligand | 1 µM | 100% |
| O=C(NCCCN1CCOCC1)c1ccc(Nc2nccc(-c3cc4ccccc4s3)n2)cc1 | binding, competition with immobilised ligand | 1 µM | 0% |
| CN(C)c1nccc(-c2cnc3ncccn23)n1 | binding | 1 µM | 100% |
| O=C(c1ccc(Nc2nccc(-c3cc4ccccc4s3)n2)cc1)N1CCC(N2CCCC2)CC1 | binding, competition with immobilised ligand | 1 µM | 0% |
| Cc1noc([C@H]2C[C@@H](c3ccc(C(F)(F)F)cc3)CN(C(=O)N3CCS(=O)(=O)C3)C2)n1 | cell-free assay, competition with immobilised ligand | 1 µM | 100% |
| CC1CCCN1c1nccc(-c2cnn3ncccc23)n1 (stereo not shown) | binding | 1 µM | 100% |
| COc1ncc2cc3ccccc3nc2c1C#N | cell-free assay, competition with immobilised ligand | 5 µM | 100% |
| CN(C)c1ncc(F)c(-c2cnn3ncccc23)n1 | binding | 1 µM | 87% |
| COc1cnc(Nc2cccc(S(N)(=O)=O)c2)nc1N1CCN(c2ccccc2)C(=O)C1 | binding, competition with immobilised ligand | 1 µM | 89% |
| C[C@@H](c1ccc(-n2cnc3c(N)ncnc32)cc1)N1CCc2nn(C)c(Cc3ccccc3)c2C1=O | binding, competition with immobilised ligand | 0.1 µM | 100% |
| C[C@@H]1CCN(c2nccc(-c3cnn4ncccc34)n2)C1 | binding | 1 µM | 100% |
| FC(F)(F)Oc1cccc(-c2cnc3ccc(-c4ccncc4)nn23)c1 | cell-free assay, competition with immobilised ligand | 5 µM | 85% |
| c1cnn2ncc(-c3ccnc(N4CCC45COC5)n3)c2c1 | binding | 1 µM | 100% |
| CN([C@@H]1CCc2c(CC(=O)O)c3cc(S(C)(=O)=O)ccc3n2C1)S(=O)(=O)c1ccc(F)cc1 | cell-free assay, competition with immobilised ligand | 1 µM | 85% |
| O=C(c1ccc(Nc2ncc(Cl)c(-c3ccc(Cl)s3)n2)cc1)N1CCC(N2CCCC2)CC1 | binding, competition with immobilised ligand | 1 µM | 2.7% |
| CS(=O)(=O)c1cc(C2(NC(=O)c3cncc4c3cnn4-c3ccc(F)cc3)CC2)ccn1 | cell-free assay, competition with immobilised ligand | 1 µM | 83% |
| O=C(Nc1c[nH]nc1C(=O)NC1CCNCC1)c1cc(F)cc(F)c1 | binding, competition with immobilised ligand | 1 µM | 100% |
| CN(C)C(=O)Cn1cc(-c2nc(C3(c4ccc(-c5cnc(N)nc5)cc4)CC3)no2)cn1 | cell-free assay, competition with immobilised ligand | 1 µM | 100% |
| COc1cnc(Nc2cccc(S(N)(=O)=O)c2)nc1N1CCN(c2ccccc2)CC1 | binding, competition with immobilised ligand | 1 µM | 99% |
